Test results from ChEMBL document CHEMBL5104224, “Alkyltriphenylphosphonium turns naphthoquinoneimidazoles into potent membrane depolarizers against mycobacteria” (RSC Med Chem, 2022).
Activity calls are given as the source filed them. The calls are words filed in the database; no cut-off is given here.

Tests used:
[1] = tested on: Mycobacterium tuberculosis variant bovis; assay: Antimycobacterial activity against Mycobacterium bovis BCG ATCC 35734 assessed as increase in ROS level at 0.175 to 0.64 uM incubated for 2 hrs by CellROX green reagent fluorescence assay; assay type: functional, organism-based; details: dose 0.175-0.64 µM, DDE = dose-dependent effect
Procedure, shortened: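 CellROX Green then added to 10 μM final, followed by 30 min at 37°C in the dark. Readout is green fluorescence (Ex 485/Em 520 nm) normalized to OD600. Naphthoquinone positive control, INH negative control.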

[2] = tested on: Mycobacterium tuberculosis variant bovis; assay: Induction of oxidative stress Mycobacterium bovis BCG ATCC 35734 expressing pfurA-RFP assessed as activation of pfurA at 0.5 to 2 times MIC90 measured after 24 hrs by fluorescence assay; assay type: functional, organism-based
Procedure, shortened: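 BCG carrying an integrated pfurA-mCherry reporter (kanamycin-selected). […] Red fluorescence (Ex 587/Em 630 nm) normalized to OD600. INH negative control.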

[3] = tested on: Mycobacterium tuberculosis variant bovis; assay: Bactericidal activity against Mycobacterium bovis BCG ATCC 35734 assessed as reduction on colony forming unit at 5 uM measured after 8 days by time killing assay; assay type: functional, organism-based; details: time 8.0 day
[4] = tested on: Mycobacterium tuberculosis variant bovis; assay: Antimycobacterial activity against Mycobacterium bovis BCG ATCC 35734 assessed as inhibition of bacterial growth by two-fold serial broth dilution method; assay type: functional
Procedure, shortened: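 BCG grown at 37°C in 7H9 broth with 0.05% Tween-80, 0.5% glycerol and 10% ADC. Broth dilution method. MIC50/MIC90 are the concentrations giving 50%/90% growth inhibition versus untreated drug-free controls.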

[5] = tested on: Mycobacterium tuberculosis variant bovis; assay: Bactericidal activity against Mycobacterium bovis BCG ATCC 35734 assessed as reduction on colony forming unit at 15 uM measured upto 14 days by time killing assay; assay type: functional, organism-based; details: time <= 14.0 day

SMILES: CCCCCCCCn1c2c([n+](CCCC)c1C)C(=O)c1ccccc1C2=O.[Br-]
- Activity [1]: Dde
- Activity [2]: Active

SMILES: CCCCn1c2c([n+](C3CCC4(CCCCC4)CC3)c1C)C(=O)c1ccccc1C2=O.[Br-]
- Activity [1]: Dde
- Activity [2]: Active

SMILES: Cc1nc2c(n1CCCCCCCCC[P+](c1ccccc1)(c1ccccc1)c1ccccc1)C(=O)c1ccccc1C2=O
- Activity [3]: Active

SMILES: Cc1nc2c(n1CCCCCCCCCCC[P+](c1ccccc1)(c1ccccc1)c1ccccc1)C(=O)c1ccccc1C2=O
- MIC90 [4]: 0.8 µM

SMILES: NNC(=O)c1ccncc1
- Activity [5]: Active
